# Assay outcomes from PubChem.
# NR2E3 ag-1 = inhibitors of NR2E3-RetCOR corepressor binding, primary screen, NR2E3 agonist project, biochemical, TR-FRET, GST-NR2E3, biotin-RetCOR. Photoreceptor-specific nuclear receptor (Homo sapiens), Q9Y5X4. 1536-well. inhibition of corepressor binding, % at 4.78 µM. 0.12% of 320,000 active;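 active means percent inhibition above the cutoff of mean plus 3 SD of all tested compounds, set per screening campaign, cut at about 20% in these data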
#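 System: GST-tagged NR2E3 plus biotinylated RetCOR corepressor; Buffer or medium: pH 7.5 Tris-based buffer; Probe or stimulus: RetCOR corepressor, biotinylated, 7 nM; Doses: compound at 4.8 µM, single dose; Schedule: 5 h incubation at 4 °C; Technique: time-resolved FRET; Evaluation: percent inhibition of TR-FRET ratio; Replication: one well per compound, singlicate testing.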
# PP1 counter = PP1-alpha phosphatase inhibitors, primary screen, counter-screen for PP5 inhibitor project, biochemical, fluorescence, OMFP substrate, single point | Serine/threonine-protein phosphatase PP1-alpha catalytic subunit (Homo sapiens), P62136 | purified PP1alpha | inhibition, % at 6.7 µM | 0.9% of 320,000 active | AID 2235, 2010;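 active means inhibition above the mean inhibition of all tested compounds plus 3 SD, computed separately for each screening campaign, cut at about 15% in these data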
# NR2E3 ag-2 = NR2E3 agonists in two-hybrid cells, primary screen, cell-based, luminescence, CHO-S, Gal4-NCOR/VP16-NR2E3; Photoreceptor-specific nuclear receptor (Homo sapiens), Q9Y5X4; luciferase; inhibition of corepressor binding, % at 3.98 µM; 0.35% of 360,000 active;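 active means inhibition above the mean of all tested compounds plus 3 SD, cut at about 70% in these data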;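 further: higher means lower luciferase signal from less NR2E3 corepressor binding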
# PP5 inh = PP5 phosphatase inhibitors, primary screen, biochemical, fluorescence | Serine/threonine-protein phosphatase 5 (Homo sapiens), P53041 | purified PP5c, OMFP substrate fluorescence | inhibition, % at 6.7 µM | 0.18% of 320,000 active | AID 1987, 2009;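 active means inhibition above the campaign's mean inhibition across all tested compounds plus 3 SD, cut at about 9.5% in these data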
# Target sequence (P53041 whole entry, looked up): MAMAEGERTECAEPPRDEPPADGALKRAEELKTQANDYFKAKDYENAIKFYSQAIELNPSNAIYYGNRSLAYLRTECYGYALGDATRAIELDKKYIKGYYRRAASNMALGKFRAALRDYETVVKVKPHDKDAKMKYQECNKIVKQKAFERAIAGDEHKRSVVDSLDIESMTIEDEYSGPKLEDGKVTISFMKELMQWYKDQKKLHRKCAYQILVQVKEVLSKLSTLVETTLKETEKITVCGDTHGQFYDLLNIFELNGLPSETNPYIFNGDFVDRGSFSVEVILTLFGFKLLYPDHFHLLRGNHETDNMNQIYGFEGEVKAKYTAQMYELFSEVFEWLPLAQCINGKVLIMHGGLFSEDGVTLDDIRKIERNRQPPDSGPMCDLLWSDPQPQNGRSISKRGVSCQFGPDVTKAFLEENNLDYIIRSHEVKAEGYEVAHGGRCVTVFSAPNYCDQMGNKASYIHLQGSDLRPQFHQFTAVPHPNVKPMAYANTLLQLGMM
# PP1 confirm = PP1 phosphatase inhibitors, confirmation, biochemical, fluorescence, OMFP substrate, triplicate. shares compounds with PP1 counter. purified PP1alpha. inhibition, % at 6.7 µM. 52% of 1,900 active. AID 2358, 2010;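 active means mean PP1 inhibition above a set limit taken from the earlier primary screen, cut at about 15% in these data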
# PP5 inh counter = PP5 phosphatase inhibition by PP1 hits, confirmation, counter-screen for PP1 inhibitor project, biochemical, fluorescence, triplicate | inhibition, % at 6.7 µM | 4% of 1,900 active | purified PP5c, OMFP fluorescence | shares compounds with PP1 counter;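 active means mean PP5 inhibition over triplicate wells above about 9.5% taken from the earlier PP1 screen, limit read from the data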
# Hits are given with their value; i = inactive; nt = not tested or not shown. Shown are actives, neighbours in structure and some others; about 1.3% of the full set was active somewhere.
SMILES,NR2E3 ag-1,PP1 counter,NR2E3 ag-2,PP5 inh,PP1 confirm,PP5 inh counter
CC(=O)Nc1ccc(OC(=O)c2ccco2)cc1,i,19,i,i,i,i
Cn1c2ccccc2c(=O)c2c(=O)n(-c3ccc(F)cc3)c(C3CCCCC3)nc21,nt,nt,i,nt,nt,nt
COc1cc(CN2CCC(CCC(=O)NC3CC3)CC2)cc(Cl)c1OC,i,i,i,i,nt,nt
COc1ccc(Nc2nc(-c3cccs3)nc3ccccc23)cc1S(=O)(=O)N1CCOCC1,i,i,i,i,nt,nt
COC(=O)C(NC(=O)CCc1nnc2ccc(N3CCC(C)CC3)nn12)C(C)C (centres undefined),i,30.6,i,i,i,i
Fc1ccc(Oc2nc(-c3ccccn3)nc3ccccc23)cc1,i,18,i,i,23,i
O=[N+]([O-])c1cc(CN2CCCC2)c2cccnc2c1O,i,18,i,i,i,i
Cc1ccsc1/C=C/c1ccc2cccc(O)c2n1,i,21,i,i,19,i
COC(=O)c1ccc2nc(-c3cccc(Cl)c3)c(Cc3cccc(F)c3)n2c1,nt,nt,i,nt,nt,nt
O=S1(=O)CC(N2CC=CC2)CN1Cc1ccc(F)cc1 (centres undefined),nt,nt,i,nt,nt,nt
Cc1ccccc1NS(=O)(=O)c1ccc(C(=O)NCC(C)(C)N2CCOCC2)cc1,i,i,i,i,nt,nt
CC(=O)Nc1ccc(NC(=O)COC(=O)c2ccccc2SCC(=O)N2CCCC2)cc1,i,58,i,i,i,i
C#CCOCCOCCOCCNc1nc(N2CCN(C(=O)CCCCCCCCCCNC(=O)[C@H](CCCCN)n3cc(CCCC(=O)O)nn3)CC2)nc(N2CCN(C(=O)CCCCCCCCCCNC(=O)[C@H](CCCN=C(N)N)n3cc(C[C@@H](C)CC)nn3)CC2)n1,i,42,i,i,i,i
Cc1ccc(OC(=O)CCC(=O)Nc2ccc(C(N)=O)cc2)cc1,i,i,i,i,nt,nt
CC(=O)Nc1ccc(NC(=O)c2ccc(-c3ccnn3C)c3ccoc23)cc1,nt,nt,i,nt,nt,nt
Cc1ccc(NC(=O)Cn2c(=O)oc3ccccc32)c(C)c1,i,i,i,i,nt,nt
CCOC1=C2CN(S(=O)(=O)c3ccc(C)cc3)[C@H](c3ccccc3)C[C@@H]2N(S(=O)(=O)c2ccc(C)cc2)[C@H](c2cccs2)C1,nt,nt,i,nt,nt,nt
CCCCN(CC)S(=O)(=O)c1ccc(C(=O)Nc2nnc(-c3cccs3)o2)cc1,i,26,nt,i,18,i
O=C1N[C@@H](Cc2ccccc2)C(=O)N2[C@H]1C[C@]1([C@]34C[C@H]5C(=O)N[C@@H](Cc6ccccc6)C(=O)N5[C@H]3N(S(=O)(=O)c3ccccc3)c3ccccc34)c3ccccc3N(S(=O)(=O)c3ccccc3)[C@H]21,i,30,i,i,23,i
CCN(CC1CCCO1)C(=O)CCc1nnc(CCc2ccc(OC)cc2)o1 (centres undefined),i,i,i,i,nt,nt
COc1ccc(C2/C(=C(/O)c3ccc(C)cc3)C(=O)C(=O)N2c2ccccn2)cc1 (centres undefined),i,i,i,i,nt,nt
O=C(NCc1ccccc1)c1nc2c(nnn2Cc2cccc(Cl)c2)c(=O)[nH]1,i,21,i,i,i,i
Cc1c(C(=O)Nc2ccc3c(c2)OCCO3)sc2ncnc(N3CCCCC3C)c12 (centres undefined),i,i,i,i,nt,nt
COc1ccc(NC(=O)C[C@H]2C(=O)N(c3ccc(OC)cc3)C[C@@H]2CSC)cc1,nt,nt,i,nt,nt,nt
CNc1ccc(/C=C(\CCC(=O)O)c2nc3ccccc3s2)cc1[N+](=O)[O-],i,31.7,i,i,23.6,i
SMILES,NR2E3 ag-1,PP1 counter,NR2E3 ag-2,PP5 inh,PP1 confirm,PP5 inh counter
C#CCOCCOCCOCCNc1nc(N2CCN(C(=O)[C@H](CCCCN)n3cc(CCCC)nn3)CC2)nc(N2CCN(C(=O)[C@H](Cc3ccc(O)cc3)n3cc(CCO)nn3)CC2)n1,i,21,i,i,i,i
COc1ccc(-n2cccc2/C=C2\C(=N)N3N=C(c4ccco4)SC3=NC2=O)cc1,i,38,i,i,30,i
N#CCSc1nc2ccc(N3CCCCC3)cc2c(=O)n1Cc1ccccc1,i,23,i,i,21,i
O=C(Nc1ccnc(-c2ccncc2)n1)c1ccc(Cl)cc1,i,i,i,i,nt,nt
CN(C)CCNc1ccc2ncn3c4ccc(O)cc4c(=O)c1c23,nt,nt,i,nt,nt,nt
COc1cc2c(cc1OC)-c1cc(NCc3ccccn3)nc(=O)n1CC2,i,20,i,i,21,i
COc1cc(OC)cc(C(=O)OCC(=O)NC2CCCCCCC2)c1,nt,nt,i,nt,nt,nt
CCCOc1cccc(C2C(C(=O)c3ccco3)=C(O)C(=O)N2CCCn2ccnc2)c1 (centres undefined),i,i,i,i,nt,nt
